This is an account of results in ChEMBL document CHEMBL4354828, “Discovery of Taniborbactam (VNRX-5133): A Broad-Spectrum Serine- and Metallo-β-lactamase Inhibitor for Carbapenem-Resistant Bacterial Infections” (J Med Chem, 2020).

≈ marks a conversion by molar mass, not a printed value.

The nature of assay [1]: Inhibition of bacterial VIM-2 using nitrocefin as substrate preincubated for 15 mins followed by susbtrate addition and measured after 10 mins by spectrophotometric method. Further details: species or system Bacteria. In outline: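 Purified β-lactamase inhibition. IC50 values are the average of duplicates unless otherwise indicated.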
Assay [2] can be described thus: Inhibition of bacterial OXA-48 using nitrocefin as substrate preincubated for 15 mins followed by susbtrate addition and measured after 10 mins by spectrophotometric method. The arrangement: species or system Bacteria.
Assay [3] has as its system Klebsiella pneumoniae. Description: Inhibition of KPC-2 in Klebsiella pneumoniae assessed as meropenem antibacterial activity at 4 ug/ml after 16 to 20 hrs by CLSI-based microbroth dilution method (Rvb >= […] ug/ml). Background: Dilution methods test growth across graded concentrations, often in twofold steps.
Assay [4] can be described thus: Inhibition of bacterial AmpC using nitrocefin as substrate preincubated for 15 mins followed by susbtrate addition and measured after 10 mins by spectrophotometric method. The arrangement: species or system Bacteria.
Assay [5] has as its system Klebsiella pneumoniae. Description: Inhibition of OXA-48 in Klebsiella pneumoniae assessed as meropenem antibacterial activity at 4 ug/ml after 16 to 20 hrs by CLSI-based microbroth dilution method (Rvb >= […] ug/ml).
The target in assay [6] is Beta-lactamase VIM-2 (Pseudomonas aeruginosa) (UniProt Q9K2N0). Nature of the assay: Inhibition of VIM-2 in Pseudomonas aeruginosa assessed as meropenem antibacterial activity at 4 ug/ml after 16 to 20 hrs by CLSI-based microbroth dilution method (Rvb >= […] ug/ml).
In assay [7] the test system is Klebsiella pneumoniae. Nature of the assay: Inhibition of VIM-4 in Klebsiella pneumoniae assessed as meropenem antibacterial activity at 4 ug/ml after 16 to 20 hrs by CLSI-based microbroth dilution method (Rvb >= […] ug/ml).
Assay [8] in a line: Inhibition of bacterial KPC-2 using imipenem as substrate preincubated for 15 mins followed by susbtrate addition and measured after 10 mins by spectrophotometric method. The arrangement: species or system Bacteria.

A word on the IC50: it is the concentration at which inhibition is half-maximal. Read a high IC50 as a need for much substance. On to `O=C(C[C@H]1CC[C@H](NCCO)CC1)N[C@H]1Cc2cccc(C(=O)O)c2OB1O`, for which the IC50 was found to be 1400 nM in assay [1], 7550 nM in assay [2], 10 nM in assay [4] and 17 nM in assay [8]. In addition, the MIC came out at 2 µg/mL (≈ 5.12 µM) with Klebsiella pneumoniae [3], 2 µg/mL (≈ 5.12 µM) with Klebsiella pneumoniae [5], 4 µg/mL (≈ 10.2 µM) in assay [6] and 0.5 µg/mL (≈ 1.28 µM) with Klebsiella pneumoniae [7].

As for `O=C(C[C@H]1CC[C@H](N2CCNCC2)CC1)N[C@H]1Cc2cccc(C(=O)O)c2OB1O`, the IC50 in assay [1] is 1500 nM; in assay [2], 1520 nM; in assay [4], 3 nM; in assay [8], 20 nM. The MIC in the assay on Klebsiella pneumoniae [3] stood at 4 µg/mL (≈ 9.63 µM); in the assay on Klebsiella pneumoniae [5] it was 16 µg/mL (≈ 38.5 µM); in assay [6], 16 µg/mL (≈ 38.5 µM); in the assay on Klebsiella pneumoniae [7], 32 µg/mL (≈ 77.1 µM).

For the compound `NC[C@H]1CC[C@H](CC(=O)N[C@H]2Cc3cccc(C(=O)O)c3OB2O)CC1`, the IC50 worked out at 1600 nM in assay [1], 1800 nM in assay [2], 25 nM in assay [4] and 100 nM in assay [8]. Further, the MIC turned out to be 1 µg/mL (≈ 2.78 µM) in the assay with Klebsiella pneumoniae [3], 2 µg/mL (≈ 5.55 µM) in the assay on Klebsiella pneumoniae [5], 4 µg/mL (≈ 11.1 µM) in assay [6] and 8 µg/mL (≈ 22.2 µM) with Klebsiella pneumoniae [7].

For `O=C(O)CN[C@H]1CC[C@H](CC(=O)N[C@H]2Cc3cccc(C(=O)O)c3OB2O)CC1`, the IC50 in assay [1] came to 2400 nM; in assay [2], 3140 nM; in assay [4], 6 nM; in assay [8], 19 nM. Further, the MIC in the assay with Klebsiella pneumoniae [3] stood at 4 µg/mL (≈ 9.9 µM); in the assay on Klebsiella pneumoniae [5], 8 µg/mL (≈ 19.8 µM); in assay [6], 16 µg/mL (≈ 39.6 µM); in the assay on Klebsiella pneumoniae [7] it was 32 µg/mL (≈ 79.2 µM).

For the compound `N=C(N)NCCN[C@H]1CC[C@H](CC(=O)N[C@H]2Cc3cccc(C(=O)O)c3OB2O)CC1`, the IC50 is 86 nM in assay [1], 1590 nM in assay [2], 6 nM in assay [4] and 27 nM in assay [8]. For the same compound, the MIC was 1 µg/mL (≈ 2.32 µM) in the assay with Klebsiella pneumoniae [3], 2 µg/mL (≈ 4.64 µM) with Klebsiella pneumoniae [5], 0.5 µg/mL (≈ 1.16 µM) in assay [6] and 0.06 µg/mL (≈ 0.139 µM) in the assay with Klebsiella pneumoniae [7].

For `NCCNc1ccc(CC(=O)N[C@H]2Cc3cccc(C(=O)O)c3OB2O)cc1`, the IC50 in assay [1] was found to be 491 nM; in assay [2], 288 nM; in assay [4], 5 nM; in assay [8], 22 nM. The MIC in the assay on Klebsiella pneumoniae [3] came out at 1 µg/mL (≈ 2.61 µM); in the assay with Klebsiella pneumoniae [5], 1 µg/mL (≈ 2.61 µM); in assay [6], 0.5 µg/mL (≈ 1.3 µM); with Klebsiella pneumoniae [7] it was 8 µg/mL (≈ 20.9 µM).

Take `O=C(C[C@H]1CC[C@H](NCc2cnc[nH]2)CC1)N[C@H]1Cc2cccc(C(=O)O)c2OB1O`: the IC50 in assay [1] stood at 477 nM; in assay [2], 454 nM; in assay [4], 14 nM; in assay [8], 36 nM. For the same compound, the MIC in the assay on Klebsiella pneumoniae [3] worked out at 1 µg/mL (≈ 2.35 µM); in the assay with Klebsiella pneumoniae [5] it was 8 µg/mL (≈ 18.8 µM); in assay [6] it was 1 µg/mL (≈ 2.35 µM); in the assay on Klebsiella pneumoniae [7] it was 8 µg/mL (≈ 18.8 µM).

Regarding `NCCN[C@H]1CC[C@@H](CC(=O)N[C@H]2Cc3cccc(C(=O)O)c3OB2O)CC1`, the IC50 in assay [1] came out at 130 nM; in assay [2], 670 nM; in assay [4], 35 nM; in assay [8] it was 30 nM. The MIC in the assay with Klebsiella pneumoniae [3] was 8 µg/mL (≈ 20.6 µM); in the assay on Klebsiella pneumoniae [5], 8 µg/mL (≈ 20.6 µM); in assay [6], 0.5 µg/mL (≈ 1.28 µM); in the assay on Klebsiella pneumoniae [7] it was 4 µg/mL (≈ 10.3 µM).

With `NCC(=O)N[C@H]1CC[C@H](CC(=O)N[C@H]2Cc3cccc(C(=O)O)c3OB2O)CC1`, the IC50 in assay [1] is 594 nM; in assay [2], 355 nM; in assay [4], 6 nM; in assay [8] it was 34 nM. Moreover, the MIC with Klebsiella pneumoniae [3] amounted to 2 µg/mL (≈ 4.96 µM); in the assay on Klebsiella pneumoniae [5], 8 µg/mL (≈ 19.8 µM); in assay [6] it was 8 µg/mL (≈ 19.8 µM); in the assay on Klebsiella pneumoniae [7], 8 µg/mL (≈ 19.8 µM).

In the case of `CS(=O)(=O)NCCN[C@H]1CC[C@H](CC(=O)N[C@H]2Cc3cccc(C(=O)O)c3OB2O)CC1`, the IC50 in assay [1] came out at 110 nM; in assay [2] it was 499 nM; in assay [4], 6 nM; in assay [8], 17 nM. Moreover, the MIC in the assay with Klebsiella pneumoniae [3] stood at 4 µg/mL (≈ 8.56 µM); with Klebsiella pneumoniae [5], 8 µg/mL (≈ 17.1 µM); in assay [6], 16 µg/mL (≈ 34.2 µM); in the assay on Klebsiella pneumoniae [7] it was 8 µg/mL (≈ 17.1 µM).

As for `CNCCN[C@H]1CC[C@H](CC(=O)N[C@H]2Cc3cccc(C(=O)O)c3OB2O)CC1`, the IC50 in assay [1] amounted to 2 nM; in assay [2], 579 nM; in assay [4] it was 11 nM; in assay [8], 12 nM. Moreover, the MIC was 0.5 µg/mL (≈ 1.24 µM) in the assay on Klebsiella pneumoniae [3], 2 µg/mL (≈ 4.96 µM) in the assay with Klebsiella pneumoniae [5] and 0.5 µg/mL (≈ 1.24 µM) in the assay on Klebsiella pneumoniae [7].

As for `NCCCN[C@H]1CC[C@H](CC(=O)N[C@H]2Cc3cccc(C(=O)O)c3OB2O)CC1`, the IC50 in assay [1] was found to be 82 nM; in assay [2], 664 nM; in assay [4], 5 nM; in assay [8] it was 70 nM. Further, the MIC with Klebsiella pneumoniae [3] amounted to 0.5 µg/mL (≈ 1.24 µM); in the assay on Klebsiella pneumoniae [5], 8 µg/mL (≈ 19.8 µM); in assay [6], 0.25 µg/mL (≈ 0.62 µM); with Klebsiella pneumoniae [7] it was 4 µg/mL (≈ 9.92 µM).

On to `N[C@H]1CC[C@@H](CC(=O)N[C@H]2Cc3cccc(C(=O)O)c3OB2O)CC1`, for which the IC50 is 1670 nM in assay [1], 18000 nM in assay [2], 5 nM in assay [4] and 120 nM in assay [8]. The MIC with Klebsiella pneumoniae [3] stood at 2 µg/mL (≈ 5.78 µM); in the assay with Klebsiella pneumoniae [5] it was 16 µg/mL (≈ 46.2 µM); in assay [6], 32 µg/mL (≈ 92.4 µM); with Klebsiella pneumoniae [7], 32 µg/mL (≈ 92.4 µM).
